# Source: PubChem (several laboratories)
# Runt-CBFb FRET – Runt domain-CBFb interaction inhibition | Q01196+Q13951 | Cerulean-Runt/Venus-CBFb FRET ratio 530/480, 1 h | inhibition, % at 20 µM | 220,000 compounds, 0.46% hits | AID 1496;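 active = inhibition over about 50% at 20 µM in the single-dose screen, limit read from the data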;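 also: 0% = DMSO wells and 100% = excess unlabeled CBFb competitor control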
# Target sequence (Q01196 whole entry, looked up, the tested form may be a part): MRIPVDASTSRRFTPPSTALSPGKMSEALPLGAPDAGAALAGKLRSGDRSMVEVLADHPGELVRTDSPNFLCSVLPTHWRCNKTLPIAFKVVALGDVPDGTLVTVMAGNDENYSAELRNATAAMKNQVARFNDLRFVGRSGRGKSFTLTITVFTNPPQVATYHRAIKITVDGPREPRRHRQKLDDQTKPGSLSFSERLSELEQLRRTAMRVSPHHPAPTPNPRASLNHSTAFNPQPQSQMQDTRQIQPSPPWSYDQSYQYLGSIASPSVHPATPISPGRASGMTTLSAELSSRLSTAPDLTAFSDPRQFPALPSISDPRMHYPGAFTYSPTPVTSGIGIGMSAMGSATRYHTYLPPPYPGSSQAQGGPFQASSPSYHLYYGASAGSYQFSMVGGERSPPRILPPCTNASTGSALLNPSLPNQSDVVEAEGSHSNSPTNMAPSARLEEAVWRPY
# Target sequence (Q13951 whole entry, looked up, the tested form may be a part): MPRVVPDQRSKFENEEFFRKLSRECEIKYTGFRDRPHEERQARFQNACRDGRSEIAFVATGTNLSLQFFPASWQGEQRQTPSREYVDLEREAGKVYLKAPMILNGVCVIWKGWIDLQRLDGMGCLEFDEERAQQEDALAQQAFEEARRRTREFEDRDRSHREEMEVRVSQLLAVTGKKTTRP
#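 test system = Cerulean-Runt domain fusion protein, energy donor | probe or stimulus = Venus-CBFb binding partner, 100 nM | incubation = two 1 h room-temperature incubations shielded from light | detection = fluorescence energy transfer, 422 nm excitation, 530/480 nm emission | measure = loss of energy transfer signal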
# Runt-SMMHC FRET – inhibitors of human RUNX1 Runt domain binding to CBFb-SMMHC; inhibition, % at 20 µM; 220,000 compounds, 0.74% hits; Cerulean-Runt/Venus-CBFb-SMMHC FRET ratio 530/480, 1 h;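 active = mean inhibition across duplicate retests at 20 µM reaching about 50%, limit read from the data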;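 also: 0% = DMSO wells and 100% = wells with excess untagged CBFb-SMMHC; inhibitors lower the FRET ratio by blocking Runt binding to CBFb-SMMHC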
# RanGTP-Imp inh – inhibitors of RanGTP-importin-beta interaction, primary screen, biochemical, FRET, CFP-Ran, YFP-importin-beta, homogeneous. AID 2216. 300,000 compounds, 1.1% hits. inhibition, % (concentration not given with the values). cell-free CFP-Ran/YFP-importin-beta FRET ratio;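 active = more than half of the replicate wells show a fall in the fluorescence ratio signal beyond about 16%, limit read from the data, passing the limit was not always enough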;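 also: 0% = DMSO wells and 100% = Ran loaded with GDP instead of GTP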
# Hck-Nef inh – inhibitors of human Hck kinase activated by Nef; P08631; Recombinant Hck-YEEI plus Nef, Z-Lyte FRET kinase assay; inhibition, % at 20 µM; 220,000 compounds, 0.68% hits;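 active = Hck-Nef kinase inhibition above about 50%, limit read from the data; inactive = inhibition below that limit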;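 also: 0% = DMSO with Hck plus Nef and 100% = Hck alone without Nef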
# Hck-Nef confirm – Hck-Nef kinase inhibition, confirmation; shares compounds with Hck-Nef inh; Recombinant Hck-YEEI:Nef, Z-Lyte FRET kinase assay; calls only at 10 µM; 1,300 compounds, 28% hits;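 active = average inhibition of at least 50%, with Z-scores no higher than 3 in both the phospho-tyrosine peptide and fluorescence counterscreens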
# The depositor's hits bear a star; i = inactive; ? = inconclusive; · = no result shown; + = active, no number. Compounds with a hit are over-represented: about 1.9% of the library has one in this group of screens.
SMILES,Runt-CBFb FRET,Runt-SMMHC FRET,RanGTP-Imp inh,Hck-Nef inh,Hck-Nef confirm
CC(=O)CC(=O)Nc1ccccc1NC(C)=O,-2,0,-5,2,·
COc1ccc(N2C3=C(C(=O)CC(C)(C)C3)C(c3ccccc3OC)C3=C2CC(C)(C)CC3=O)cc1,15,81*,149*,74*,i
COc1ccc(C)cc1NC(=O)Nc1cnccn1,0,4,0,102*,+
CCN(C(=O)Cc1c(C(=O)O)[nH]c2ccccc12)c1ccc(OC)cc1,-1,-3,-3,17,·
NC(=S)N/N=C/c1coc2c(ccc3ccccc32)c1=O,0,-1,-3,61*,+
CCC(C)NC(=O)CCC(=O)Nc1ccc2nc(N3CC(C)CC(C)C3)cc(C)c2c1 (stereo unspecified),-2,-2,2,52*,i
Cc1cnc(C(=O)Nc2ccc(S(=O)(=O)NCC(C)C)cc2)cn1,·,·,?,18,·
COc1ccccc1C(=O)NNC(=O)C(=O)NC(C)C,·,·,-2,59*,i
COCCNC(=O)c1cc2c(=O)n3cccc(C)c3nc2n1C,2,11,-3,·,·
C/C=C\C=C\C(=O)N1CC2(CC(c3cccc(NC(=O)CC(c4ccccc4)c4ccccc4)c3)=NO2)C[C@H]1C(N)=O (stereo partly specified),4,2,-1,78*,i
O=C(CNC(=O)Cn1ccc2ccccc2c1=O)NCCCN1CCN(c2cccc(Cl)c2)CC1,-2,-8,21*,0,·
O=C(NCCN1CCOCC1)c1cc2c(=O)n3ccccc3nc2n1Cc1ccccc1,20,48,6,52*,i
COc1cc([N+](=O)[O-])ccc1-c1ccc(/C=N/NC(=O)c2ccccc2O)o1,-18,-36,-23,74*,i
COc1ccc(/C=N/Nc2nc(-c3ccc(C)cc3)c(NC(C)=O)s2)cc1OC,6,-3,6,99*,+
CCOC(=O)c1c(NC(=O)CSc2nnc(-c3c[nH]c4ccccc34)n2CCOC)sc2c1CCCC2,0,-4,-6,-5,·
O=C(O)c1cccc(-n2cccc2/C=C2/NC(=O)N(c3cccc(Cl)c3)C2=O)c1,20,29,0,47,·
Brc1ccc(Nc2ncnc3[nH]ncc23)cc1,-2,0,4,51*,i
O=C1CCCN=C(Nc2ccc(F)c(Cl)c2)S1,-2,-6,6,8,·
COc1ccccc1/C=N/n1c(N)c(C(=O)NC2CCCCC2)c2nc3ccccc3nc21,-1,-4,·,11,·
COCC(=O)Nc1ccc(OC)c(Cl)c1,2,2,3,-24,·
N#CC1=C(N)Oc2cc(N)ccc2C1c1cccnc1 (stereo unspecified),-4,-4,24*,0,·
COc1cc(C=C2C(=O)c3ccccc3C2=O)cc(OC)c1OC,-6,-4,-2,22,·
Cc1sc(-n2c(C)cc(/C=C3\SC(=S)NC3=O)c2C)c(C#N)c1C,·,-4,10,71*,i
COc1cc(CN2CCN(CCc3ccccc3)C(CCO)C2)cc(OC)c1 (stereo unspecified),-1,4,1,7,·
CCOC(=O)c1c(NC(=O)c2ccccc2Cl)sc2c1CCc1ccccc1-2,36,9,1,11,·
SMILES,Runt-CBFb FRET,Runt-SMMHC FRET,RanGTP-Imp inh,Hck-Nef inh,Hck-Nef confirm
CCc1nnc(NS(=O)(=O)c2ccc(NC(=S)NC(=O)/C=C/c3ccc(C(C)C)cc3)cc2)s1,-47,-83,-5,65*,+
O=C(O)c1cccc(N2C(=O)/C(=C/c3ccc(SCc4ccc(Cl)cc4)o3)SC2=S)c1,36,9,·,82*,+
CC(C)(C)SCCNC(=O)c1ccccc1,1,1,4,54*,i
CCC(C)N1CC(O)=C(c2nc3ccccc3[nH]2)C1=N (stereo unspecified),0,0,-1,58*,+
CCN(CC)c1ccc(/C=C2\C(=O)c3ccc(C(=O)O)cc3C2=O)cc1,-30,-100,·,64*,i
C/C=C\C=C/C(=O)Nc1cccc(C2=NOC3(C2)C[C@@H](C(N)=O)N(C(=O)/C=C/C=C\C)C3)c1 (stereo partly specified),15,0,2,-21,·
COc1ccc2cc(C(c3nnnn3C(C)(C)C)N3CCc4ccccc4C3)c(=O)[nH]c2c1 (stereo unspecified),-18,-34,·,7,·
CCS(=O)(=O)N1Cc2ccccc2CC1C(=O)Nc1ccc(OC)c(OC)c1 (stereo unspecified),·,·,-2,·,·
